Measurements from ChEMBL document CHEMBL1121582, “Structure-activity relationship of diphenylthiourea antivirals” (1980).

Assays:
Assay type in all cases: functional
[1] = Antiviral activity was evaluated in vitro against human poliovirus as antiviral affect in agar-diffusion plaque-inhibition test (- => inhibition, diameter < = 5 mm)
How it was run: (§1)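 FL cell monolayers were infected with virus (adsorption 60 min at 20 °C) at a dose giving semiconfluent plaques in 24-48 h at 37 °C. Cells were overlaid with 1% agar in Eagle medium with 10% heated calf serum. 0.1 mL of compound, usually a 2-4% solution, went into 6 mm glass cylinders set in the agar. A second overlay held 0.02% neutral red. Plaque-inhibition and cytotoxicity zone diameters (mm) were read using 3-5 cylinders in at least two dishes. Grading: -, ≤5 mm; ±, 6-10; +, 11-20; ++, ≥20.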

[2] = Antiviral activity was evaluated in vitro against human ECHO virus as antiviral affect in agar-diffusion plaque-inhibition test (- => inhibition, diameter < = 5 mm)
How it was run: (§2)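 FL cell monolayers in 90 mm dishes infected with virus dose giving semiconfluent plaques (adsorption 60 min, 20 °C), then 1% agar overlay in Eagle MM with 10% heated calf serum. Compound, 0.1 mL of usually 2-4% ethanol solution, was placed in 6 mm glass cylinders set in the agar. Concentrations were preliminarily checked as well-tolerated by the cells. Incubation was 24-48 h at 37 °C, followed by a second overlay of 1.5% agar with 0.02% neutral red. Read-out was the diameter of the plaque-inhibition zone and the cytotoxicity zone, using 3-5 cylinders per compound in ≥2 dishes. Scoring: - Δϕ ≤5 mm; ± 6-10; + 11-20; ++ ≥20 mm.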

Homo sapiens [3] = organism: Homo sapiens; assay: Antiviral activity was evaluated in vitro against human Coxsackie virus as antiviral affect in agar-diffusion plaque-inhibition test (- =>inhibition, diameter < = 5 mm); how it was run: as §2
Poliovirus 1 [4] = assay: Antiviral activity was evaluated in vitro against human poliovirus as toxicity zone in agar-diffusion plaque-inhibition test; how it was run: as §1
Poliovirus 1 [5] = assay: Antiviral activity was evaluated in vitro against human poliovirus as inhibition zone in agar-diffusion plaque-inhibition test; how it was run: as §1
cells [6] = conditions: Homo sapiens
Homo sapiens [7] = organism: Homo sapiens; assay: Antiviral activity was evaluated in vitro against human Coxsackie virus as antiviral affect in agar-diffusion plaque-inhibition test (- => inhibition, diameter < = 5 mm); how it was run: as §2
[8] = Antiviral activity was evaluated in vitro against human poliovirus as antiviral affect in agar-diffusion plaque-inhibition test - => inhibition diameter < = 5 mm; how it was run: as §1
cells [9] = conditions: Homo sapiens; remark: listed apart in the source
[10] = Antiviral activity was evaluated in vitro against human ECHO virus as toxicity zone in agar-diffusion plaque-inhibition test; how it was run: as §1
Homo sapiens [11] = organism: Homo sapiens; assay: Antiviral activity was evaluated in vitro against human ECHO virus as antiviral affect in agar-diffusion plaque-inhibition test(- => inhibition, diameter < = 5 mm); how it was run: as §1
Homo sapiens [12] = organism: Homo sapiens; assay: Antiviral activity was evaluated in vitro against human Coxsackie virus as antiviral affect in agar-diffusion plaque-inhibition test(- => inhibition, diameter < = 5 mm); how it was run: as §1
[13] = Antiviral activity was evaluated in vitro against human Coxsackie virus as toxicity zone in agar-diffusion plaque-inhibition test; how it was run: as §1
Homo sapiens [14] = organism: Homo sapiens; assay: Antiviral activity was evaluated in vitro against human poliovirus as antiviral affect in agar-diffusion plaque-inhibition test(- => inhibition, diameter < = 5 mm); how it was run: as §1
Homo sapiens [15] = organism: Homo sapiens; assay: Antiviral activity was evaluated in vitro against human poliovirus as antiviral affect in agar-diffusion plaque-inhibition test (+/- => inhibition, diameter = 6-10 mm); how it was run: as §1
cells [16] = conditions: Homo sapiens; remark: listed apart in the source
Homo sapiens [17] = organism: Homo sapiens; assay: Antiviral activity was evaluated in vitro against human Coxsackie virus as antiviral affect in agar-diffusion plaque-inhibition test (+/- => inhibition, diameter 6-10 mm); how it was run: as §1
Homo sapiens [18] = organism: Homo sapiens; assay: Antiviral activity was evaluated in vitro against human ECHO virus as antiviral affect in agar-diffusion plaque-inhibition test (+/- =>inhibition, diameter 6-10 mm); how it was run: as §1
Homo sapiens [19] = organism: Homo sapiens; assay: Antiviral activity was evaluated in vitro against human ECHO virus as antiviral affect in agar-diffusion plaque-inhibition test (+ => inhibition diameter = 11-20 mm); how it was run: as §1
Homo sapiens [20] = organism: Homo sapiens; assay: Antiviral activity was evaluated in vitro against human poliovirus as antiviral affect in agar-diffusion plaque-inhibition test (- => inhibition diameter < = 5 mm); how it was run: as §1
Homo sapiens [21] = organism: Homo sapiens; assay: Antiviral activity was evaluated in vitro against human Coxsackie virus as antiviral affect in agar-diffusion plaque-inhibition test (- => inhibition diameter < = 5 mm); how it was run: as §2
Homo sapiens [22] = organism: Homo sapiens; assay: Antiviral activity was evaluated in vitro against human ECHO virus as antiviral affect in agar-diffusion plaque-inhibition test (- => inhibition diameter < = 5 mm); how it was run: as §2

Oc1ccccc1/N=C(/S)Nc1ccccc1
Antiviral effect [1]: Not toxic | Antiviral effect [2]: Not toxic | Antiviral effect (Homo sapiens [3]): Not toxic

O=C(O)c1ccc(N/C(S)=N/c2ccccc2)cc1O
Toxicity zone (Poliovirus 1 [4]): 17.9 mm | Inhibition zone (Poliovirus 1 [5]): 36.1 mm | inhibition at 200 µM (cells [6]): 99.9%

O=C(O)c1cccc(N/C(S)=N/c2ccccc2)c1
Antiviral effect [1]: Not toxic | Antiviral effect [2]: Not toxic | Antiviral effect (Homo sapiens [7]): Not toxic

O=C(Nc1ccccc1)Nc1ccccc1O
Antiviral effect [1]: Not toxic | Toxicity zone (Poliovirus 1 [4]): 32 mm | Inhibition zone (Poliovirus 1 [5]): 36.2 mm

Nc1cccc(NC(=O)Nc2ccccc2)c1
Toxicity zone (Poliovirus 1 [4]): 0 mm | Antiviral effect [8]: Not toxic | Inhibition zone (Poliovirus 1 [5]): 0 mm

Oc1cccc(N/C(S)=N/c2ccccc2)c1
inhibition at 100 µM (cells [9]): 99.4% | Toxicity zone (Poliovirus 1 [4]): 15.8 mm | Inhibition zone (Poliovirus 1 [5]): 33 mm | inhibition at 200 µM (cells [6]): 99.9%

CC(=O)Nc1cccc(O)c1 [METACETAMOL]
Antiviral effect [1]: Not toxic | Toxicity zone (Poliovirus 1 [4]): 0 mm | Inhibition zone (Poliovirus 1 [5]): 0 mm

Nc1ccc(NC(=O)Nc2ccccc2)cc1
Toxicity zone (Poliovirus 1 [4]): 0 mm | Antiviral effect [8]: Not toxic | Inhibition zone (Poliovirus 1 [5]): 0 mm

Nc1ccccc1NC(=O)Nc1ccccc1
Toxicity zone (Poliovirus 1 [4]): 0 mm | Antiviral effect [8]: Not toxic | Inhibition zone (Poliovirus 1 [5]): 0 mm

Nc1ccccc1/N=C(/S)Nc1ccccc1
Toxicity zone [10]: 37 mm | Antiviral effect (Homo sapiens [11]): Not toxic | Toxicity zone (Poliovirus 1 [4]): 9 mm | Antiviral effect (Homo sapiens [12]): Not toxic | Toxicity zone [13]: 41 mm | Inhibition zone (Poliovirus 1 [5]): 28 mm | inhibition at 200 µM (cells [6]): 98.7%

Nc1cccc(O)c1 [3-AMINOPHENOL]
Toxicity zone (Poliovirus 1 [4]): 0 mm | Antiviral effect [8]: Not toxic | Inhibition zone (Poliovirus 1 [5]): 0 mm

Oc1ccc(/N=C(\S)Nc2ccc(O)cc2)cc1
Toxicity zone (Poliovirus 1 [4]): 0 mm | Inhibition zone (Poliovirus 1 [5]): 0 mm | Antiviral effect (Homo sapiens [14]): Not toxic

NC(N)=S [THIOUREA]
Toxicity zone (Poliovirus 1 [4]): 22 mm | Antiviral effect [8]: Not toxic | Inhibition zone (Poliovirus 1 [5]): 26 mm

O=C(Nc1ccccc1)Nc1ccc(O)cc1
Toxicity zone (Poliovirus 1 [4]): 0 mm | Antiviral effect [8]: Not toxic | Inhibition zone (Poliovirus 1 [5]): 0 mm

Oc1ccc(N/C(S)=N/c2ccccc2)cc1
Antiviral effect (Homo sapiens [15]): +/- | Antiviral effect [2]: Not toxic

Nc1ccc(/N=C(\S)Nc2ccc(N)cc2)cc1
Toxicity zone (Poliovirus 1 [4]): 0 mm | Antiviral effect [8]: Not toxic | Inhibition zone (Poliovirus 1 [5]): 0 mm

O=C(O)c1ccccc1/N=C(/S)Nc1ccccc1
Antiviral effect (Homo sapiens [7]): Not toxic

Oc1cccc(/N=C(\S)Nc2cccc(O)c2)c1
Toxicity zone [10]: 29 mm | Toxicity zone (Poliovirus 1 [4]): 11.4 mm | inhibition at 100 µM (cells [16]): 73.5% | Antiviral effect (Homo sapiens [17]): +/- | Antiviral effect (Homo sapiens [18]): +/- | Toxicity zone [13]: 33.3 mm | Inhibition zone (Poliovirus 1 [5]): 26.7 mm | inhibition at 200 µM (cells [6]): 89%

Nc1cccc(N/C(S)=N/c2ccccc2)c1
Toxicity zone [10]: 20 mm | Toxicity zone (Poliovirus 1 [4]): 18 mm | Toxicity zone [13]: 16.7 mm | Inhibition zone (Poliovirus 1 [5]): 28.3 mm | inhibition at 200 µM (cells [6]): 100%

O=C(Nc1ccccc1)Nc1cccc(O)c1
Toxicity zone [10]: 6.5 mm | Antiviral effect (Homo sapiens [15]): Not toxic | Antiviral effect (Homo sapiens [11]): Not toxic | Toxicity zone (Poliovirus 1 [4]): 7.3 mm | inhibition at 100 µM (cells [16]): 66.3% | Antiviral effect (Homo sapiens [12]): Not toxic | Toxicity zone [13]: 6.5 mm | Inhibition zone (Poliovirus 1 [5]): 13.3 mm | inhibition at 200 µM (cells [6]): 96.3%

Nc1ccccc1/N=C(\S)Nc1ccccc1N
Toxicity zone [10]: 43.5 mm | Toxicity zone (Poliovirus 1 [4]): 39.4 mm | Antiviral effect (Homo sapiens [17]): +/- | Antiviral effect (Homo sapiens [19]): Not toxic | Toxicity zone [13]: 34 mm | Inhibition zone (Poliovirus 1 [5]): 53.7 mm

Nc1ccc(N/C(S)=N/c2ccccc2)cc1
Antiviral effect (Homo sapiens [20]): Not toxic | Toxicity zone (Poliovirus 1 [4]): 0 mm | Antiviral effect (Homo sapiens [21]): Not toxic | Inhibition zone (Poliovirus 1 [5]): 0 mm | Antiviral effect (Homo sapiens [22]): Not toxic

O=C(O)c1ccc(N/C(S)=N/c2ccccc2)cc1
Antiviral effect [1]: Not toxic | Antiviral effect [2]: Not toxic | Antiviral effect (Homo sapiens [7]): Not toxic
